# Published values of several laboratories.
# Compare with care: the assays were run in different laboratories.
Compound,tested on,test,test system,setting,measurement,result
O=C1C(=Nc2ccccc2I)c2ccccc2N1Cc1ccc([N+](=O)[O-])cc1,L02,"cell growth or viability, MTT",,48 h,IC50,56.3 µM
Nc1ccn([C@@H]2CS[C@H](CO)O2)c(=O)n1,Hepatitis B virus,"viral replication, inhibitor, qPCR",HepDES19,72 h,EC50,0.4 µM
Fc1ccc(C=NNC(=S)Nc2cccnc2)cc1,Leishmania tropica,"parasite growth, MTT",,"72 h, promastigote",IC50,314 µM
CCOC(=O)C1=C(CN2CCC[C@H]2C(=O)Nc2cccc(B(O)O)c2)NC(c2nccs2)=N[C@H]1c1ccc(F)cc1Br,Hepatitis B virus,"viral replication, inhibitor, qPCR",HepDES19,72 h,EC50,1.9 µM
O=C1Nc2ccccc2C1=Nc1cccc(Cl)c1,L02,"cell growth or viability, MTT",,48 h,IC50,16 µM
C[C@H](Oc1nccc(-c2noc([C@@]3(C)CCCc4sc(N)c(C#N)c43)n2)n1)[C@@H]1CCCN1C,BaF3,cell growth or viability,,72 h,EC50,0.317 µM
CNC(=S)NN=Cc1ccc(O)c(OC)c1,Leishmania tropica,parasite growth,J774.A1,"72 h, intracellular, amastigote",IC50,248 µM
C[C@H]1CN(C)CCCN1c1nccc(-c2noc([C@@]3(C)CCCc4sc(N)c(C#N)c43)n2)n1,BaF3,cell growth or viability,,72 h,EC50,0.41 µM
O=C1C(=Nc2ccc(Cl)cc2Br)c2ccccc2N1Cc1ccc([N+](=O)[O-])cc1,L02,"cell growth or viability, MTT",,48 h,IC50,20.4 µM
Nc1nn2c(-c3ccco3)cc(-c3ccc(OCc4ccccc4)cc3)nc2c1N=Nc1ccc(F)cc1,Saccharomyces cerevisiae,"microbial growth, broth dilution",ATCC9763,,MIC,31.3 mg/L
CNC(=S)NN=Cc1ccc(F)cc1,Leishmania tropica,"parasite growth, MTT",,"72 h, promastigote",IC50,441 µM
Cc1nc(NC(=O)N2CCC[C@H]2C(N)=O)sc1-c1ccnc(C(C)(C)C(F)(F)F)c1,CAL-51,"cell growth or viability, ATP luminescence",,5 days,EC50,26 µM
Cc1ccc(CN2C(=O)C(=Nc3cccc(Cl)c3)c3ccccc32)cc1,L02,"cell growth or viability, MTT",,48 h,IC50,4.76 µM
C[C@H](Nc1ccc2c(c1)OCCn1cc(N3C(=O)OC[C@H]3C(F)F)nc1-2)C(N)=O,CAL-51,"cell growth or viability, ATP luminescence",,5 days,EC50,1.26 µM
O=C1Nc2ccccc2C1=Nc1ccccc1I,L02,"cell growth or viability, MTT",,48 h,IC50,77.5 µM
CCOC(=O)C1=C(CN2CCC[C@H]2C(=O)Nc2ccc(B(O)O)cc2)NC(c2nccs2)=N[C@H]1c1ccc(F)cc1Br,Hepatitis B virus,"viral replication, inhibitor, qPCR",HepDES19,72 h,EC50,1 µM
O=C1C(=Nc2ccccc2I)c2ccccc2N1Cc1ccc(Br)cc1,L02,"cell growth or viability, MTT",,48 h,IC50,35.2 µM
CCOC(=O)C1=C(CN2CCC(C(=O)Nc3ccc(B4OC(C)(C)C(C)(C)O4)cc3)C2)NC(c2nccs2)=NC1c1ccc(F)cc1Br (stereo not drawn),Hepatitis B virus,"viral replication, inhibitor, qPCR",HepDES19,72 h,EC50,0.77 µM
